The data set can be described thus: Toxicity liver stage against HepG2, at 10uM. The data set is classed as cell-based. More on the design: test concentration 10 uM, cell line HepG2-A16-CD81EGFP. The following applies: human, HepG2-A16-CD81EGFP cells; read-out: INHIBITION
In a few lines: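 Uninfected HepG2-A16-CD81EGFP cells, 3 × 10^3 per well, 1536-well, plated on prespotted compound at 10 μM final, parasite-free screening media added to match infected plates; puromycin 10 μM positive, DMSO 0.5% negative; run in parallel with 48 h PbLuc assay at 37 °C, 5% CO2; viability by CellTiter-Glo luminescence, normalized to controls.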
As for `Cn1c(C(F)(F)F)nn(CCNC(=O)Nc2ccccc2F)c1=O`, the cytotoxicity at 10 µM is -2.59%.
On to `O=C(Cc1ccc2c(c1)CCO2)Nc1cccnc1-n1cncn1`, for which the cytotoxicity at 10 µM is 3.94%.
The result for `COCc1noc(CN2CCC3(CC2)[C@H](O)C[C@@H]3OC)n1` reads 0.0851%; that for `CCN(Cc1nccn1C)C1CCN(c2ccccc2)C1=O` (configuration not stated), 4.19%.
With `Cc1nc(C)n(CC2CCCN2CC(=O)Nc2ccncc2)n1` (configuration not stated), the cytotoxicity at 10 µM is -1.73%.
For the compound `Cc1nc(CCC(N)=O)cc(C2CCNCC2)n1`, the cytotoxicity at 10 µM is -15.1%.
The result for `CNC(=O)C(C)NC(=O)c1ccc(Oc2cccnc2)cc1` (configuration not stated) reads 6.32%.
The result for `O=C(NS(=O)(=O)Cc1ccc(F)cc1)C1CCc2ccccc21` (configuration not stated) reads -13.1%.
On to `CCOC(=O)NCc1nn(CCN2CCCC2)c(=O)c2ccccc12`, for which the cytotoxicity at 10 µM is 9.66%.
As for `Cc1cnn(CC2CCCN2Cc2ncc(-c3ccc(F)cc3)o2)c1` (configuration not stated), the cytotoxicity at 10 µM was -17.6%.
The result for `CCN(C)C1CCCc2nc(C)sc21` (configuration not stated) reads -0.887%; that for `COc1ccccc1C1CNC(=O)c2nc(-c3cn(C)nc3C)[nH]c2C1` (configuration not stated), -1.07%.
The result for `CC(C(=O)NCC(C)(C)c1ccc2c(c1)OCCO2)n1cncn1` (configuration not stated) reads 13.8%; that for `Cc1ccc(CN2CCC(c3nnc(CN4CCCCC4)n3C)CC2)o1`, -5.1%; that for `CCN(Cc1cccnc1)CC1CCCO1` (configuration not stated), -10.7%.
The result for `O=C1C(Sc2nc(=O)ccn2C2CC2)CCN1c1ccccc1F` (configuration not stated) reads 1.73%; that for `CN(C)CC(=O)N1C[C@@H](Oc2ccccn2)[C@H]2OCCC[C@H]21`, 9.11%.
As to `Cc1noc(C)c1CC(=O)N1CCc2sccc2C1`, the cytotoxicity at 10 µM is -18.4%.
The result for `Cc1nc(-c2ccc(CNS(=O)(=O)N(C)C)cc2)ccc1C(N)=O` reads -8.53%; that for `c1cnc(N2CC3(CCN(C4CCOCC4)CC3)c3ccccc32)nc1`, -6.32%; that for `O=C1O[C@@H]2CN(C3CCOCC3)C[C@@H]2N1CCc1cccc(Cl)c1`, -1.11%.
As to `Cc1cc(NC(=O)NCCOc2ccc(Cl)cn2)no1`, the cytotoxicity at 10 µM worked out at 9.08%.
As for `CNc1cc(N2CCCC2CNCc2cnc(C)s2)ncn1` (configuration not stated), the cytotoxicity at 10 µM was -3.78%.
The result for `CC(Cn1cccn1)NC(=O)Nc1ccc(N2CCCC2)nc1` (configuration not stated) reads -0.708%; that for `Cc1c(NC(C)C(C)C)cccc1C(=O)NCc1cnn(C)c1` (configuration not stated), 27%.
Regarding `Cn1cc(N2CCC(NC(=O)c3c(F)cccc3Cl)C2=O)cn1` (configuration not stated), the cytotoxicity at 10 µM was found to be 0.91%.
With `CO[C@H]1CN(C(=O)OC(C)(C)C)CC1NCc1ccco1` (some centres not stated), the cytotoxicity at 10 µM was -46.9%.
The result for `CN1CCN(C(=O)N2CCCC(c3nccn3CC3CCC3)C2)CC1` (configuration not stated) reads 6.64%; that for `COc1ccc(C)cc1NS(=O)(=O)c1ccc(CCNC(C)=O)s1`, 0.549%; that for `Clc1ccccc1-c1nnc(CNCCn2cccn2)o1`, 1.4%.
The result for `Cc1nn(C)c(C)c1NC(=O)CN1CCCC1c1noc(C(C)C)n1` (configuration not stated) reads -1.08%.
On to `CN(CCCc1nccn1C)C(=O)C1COc2ccccc2C1` (configuration not stated), for which the cytotoxicity at 10 µM is -9.1%.
On to `O=C(Nc1ccccc1F)N1CCN(Cc2noc(C3CC3)n2)CC1`, for which the cytotoxicity at 10 µM is -0.144%.
For the compound `O=C(c1nccc2ccccc12)N1CCCCC1Cn1cccn1` (configuration not stated), the cytotoxicity at 10 µM is -4.31%.
As for `CCN1CCC(NC(=O)CN2CCCCC2Cn2cc(C)cn2)CC1` (configuration not stated), the cytotoxicity at 10 µM was 0.144%.
The result for `CN1CC(=O)N(c2ccsc2)CC12CCN(C(=O)N1CCCC1)C2` (configuration not stated) reads -72.6%; that for `CC(C)CC(C#N)NC(=O)CCNC(=O)C(C)(C)C` (configuration not stated), -3.3%; that for `CCn1cc(C#N)c(=O)c2cc(Br)ccc21`, 1.35%.
For the compound `Cc1cc(C)n(C2CN(C(=O)Cn3c(=O)c(C)nc4ccccc43)C2)n1`, the cytotoxicity at 10 µM is -7.59%.
The result for `O=C(Nc1nc2c(s1)CN(S(=O)(=O)C1CC1)CC2)c1ccsc1` reads 24.9%; that for `CC(=O)c1cc2ncc(C(=O)NC3CCCC3)cc2[nH]1`, -1.98%.
The result for `Cc1csc2nc3n(c(=O)c12)CCN(Cc1c[nH]cn1)CC3` reads -18.8%.
The result for `COc1ccccc1CNC(=O)COc1ccc2c(c1)OCC2O` (configuration not stated) reads -3.75%; that for `CC(=O)N1CCCn2nc(CNS(=O)(=O)Cc3ccccc3)cc2C1`, -6.19%.
Turning to `CCNC(=O)N1CCC(NC(=O)NCCc2ccc(C)cc2C)C1` (configuration not stated), the cytotoxicity at 10 µM is -44.6%.
The result for `CCS(=O)(=O)N1CCC2(CC1)CC(COC)N(c1ncccn1)C2` (configuration not stated) reads 5.57%.
For `Cn1cnnc1-c1ccnc(NCc2ccc3c(c2)OCCO3)c1`, the cytotoxicity at 10 µM was -11%.
The result for `Cc1nc[nH]c1C(=O)N1CCC2(CC1)CN(CCN(C)C)C(=O)O2` reads 4.54%.
In the case of `COc1ccc(C)cc1S(=O)(=O)NCCC(O)c1ccccc1` (configuration not stated), the cytotoxicity at 10 µM amounted to 0.197%.
The result for `CC1CN(C(=O)CN(Cc2ccccc2)C2CC2)CCO1` (configuration not stated) reads -16.1%; that for `CC[C@H]1CN2CC[C@H]1C[C@@H]2CNC(=O)Nc1cccc(C#N)c1`, -0.201%.
As to `CCOCc1nc2c(c(NC(CC)c3ccnn3C)n1)CCNCC2` (configuration not stated), the cytotoxicity at 10 µM is -5.53%.
The result for `CC(=O)c1cc(C(=O)NC2(c3ccccc3)CCC2)n(C)c1` reads -11.7%; that for `CS(=O)(=O)N1C[C@@H](F)[C@@H](OCc2nc3ccccc3o2)C1`, -4.47%.
The result for `CCSc1cncc(N2CCC(C(=O)Nc3ccccn3)CC2)n1` reads 26.3%; that for `Cc1n[nH]c(C2CN(Cc3csc(C4CCCCC4)n3)CCO2)n1` (configuration not stated), 23.8%.
The result for `O=C(CCn1c(=O)oc2ccccc21)NCC(O)c1ccccc1` (configuration not stated) reads -15.6%.
On to `Fc1ccc(C(CNc2ccncn2)N2CCCC2)cc1` (configuration not stated), for which the cytotoxicity at 10 µM came out at 15.9%.
The result for `Cc1ccc(C(=O)N2CCC(C(F)(F)F)CC2)cc1N1CCNC1=O` reads 2.01%.
In the case of `COCCn1c2c(ccc1=O)CC(NCc1cccnc1OC)CC2` (configuration not stated), the cytotoxicity at 10 µM is -106%.
On to `CC(C)(O)CCc1ccc(C(=O)NCCC2CCCOC2)cc1` (configuration not stated), for which the cytotoxicity at 10 µM was determined as 0.782%.
The result for `CCSc1cc(C(=O)NCc2ccccc2O)ccn1` reads -3.81%; that for `CN(CC(=O)Nc1ccon1)S(=O)(=O)c1cc(Cl)ccc1Cl`, 0.424%.
The result for `CCn1ccnc1CN1CCN(Cc2cnc(C)cn2)CC1C` (configuration not stated) reads -2.76%.
Turning to `Cc1cnn(CC2CN(CCc3ccncc3)CCO2)c1` (configuration not stated), the cytotoxicity at 10 µM is -13.6%.
For the compound `O=C(COCC1CC1)Nc1ncccc1I`, the cytotoxicity at 10 µM was determined as 22.5%.
With `CC(=O)Nc1cccc(C(C)NCC2CCS(=O)(=O)CC2)c1` (configuration not stated), the cytotoxicity at 10 µM came to 0.224%.
The result for `CC(NC(=O)Cn1ccc(=O)n(C)c1=O)c1cc(F)ccc1F` (configuration not stated) reads -4.64%.
The result for `O=c1cc(N2CCCCC2)cnn1CC(O)C(F)(F)F` (configuration not stated) reads 12.3%.
The result for `CC(C)n1cc(CN2CCCN(C(=O)c3ccc[nH]3)CC2)cn1` reads 3.59%; that for `CN1CCN([C@H]2CCN(C(=O)c3nn(C)cc3Cl)C[C@H]2CCCO)CC1`, -2.86%; that for `O=C([C@@H]1Cc2[nH]cnc2CN1Cc1cc2ccccc2o1)N1CCCC1`, 2.23%.
For `COc1cccc(N2CC3(CCN(Cc4nccn4C)C3)CC2=O)c1` (configuration not stated), the cytotoxicity at 10 µM was -83%.
Turning to `CC(C)c1nn(C)c(N(C)C)c1CNC1CCOc2ccccc21` (configuration not stated), the cytotoxicity at 10 µM turned out to be 9.36%.
The result for `CC1Cc2ccccc2N1Cc1occc1C(=O)O` (configuration not stated) reads 0.995%; that for `CC(C)N1CC[C@H]2[C@H](C[C@@H](Cn3cncn3)N2c2nccs2)C1`, 4.68%.
The result for `CC(C)(NC(=O)c1ccc(-c2ccc(F)cc2)s1)C(N)=O` reads -4.05%.
For `CC(C)(C)c1nc(CC(=O)N2CCCC(n3cncn3)C2)cs1` (configuration not stated), the cytotoxicity at 10 µM was -11.2%.
The result for `O=C(Nc1ccnc2ccnn12)c1ccc(NC2CC2)nc1` reads 5.14%.
The result for `Cc1nc2cc(=O)[nH]n2c(C)c1CC(=O)Nc1ccc2ccccc2n1` reads -4.15%.
The result for `COc1ccc(CNC(=O)NCC(=O)NC2CC2)c(C(F)(F)F)c1` reads 6.41%.
In the case of `CCOC(C)c1nc(CN2CCNCC2)cs1` (configuration not stated), the cytotoxicity at 10 µM is -13.3%.
The result for `O=C(NC1CCCC1)c1ccnc(C2CCNCC2)c1` reads -11.3%; that for `N#Cc1cccnc1OC1CCN(S(=O)(=O)c2ccc(F)c(Cl)c2)CC1`, 6.27%; that for `c1csc(COC[C@H]2CCC[C@]23CN(Cc2ccoc2)CCO3)n1`, -67.3%.
The result for `CC(C)(C)n1cc(NC(=O)C2CN(Cc3ccccc3)CCO2)cn1` (configuration not stated) reads 0.935%.
The result for `CCc1ccsc1C(=O)N1CCCN(Cc2cscn2)CC1` reads -4.77%; that for `c1ncn(CC2CN(CC3CCCC3)CCO2)n1` (configuration not stated), 4.93%.
With `CC(=O)N1CC(=O)N(c2ccccc2)CC12CCN(Cc1nccs1)C2` (configuration not stated), the cytotoxicity at 10 µM is -2.23%.
The result for `O=C(CC1CCCC1)N1CC[C@H]2[C@H]1CCN2c1nncs1` reads -3.43%; that for `COc1c(CC2CC(CO)=NO2)c(Br)c2c(c1OC)OCO2` (configuration not stated), -1.43%; that for `Cc1ccc2[nH]c(CNC(=O)C3CC4(CCNCC4)CN3C)nc2c1C` (configuration not stated), -9.66%.
The result for `O=C(Nc1cccnc1)[C@H]1COC[C@H]2CN(C3CCCC3)C[C@H]21` reads -20.1%; that for `CN(C)CC(=O)N1Cc2nnn(C)c2C(COCC2CC2)C1` (configuration not stated), -99.4%.
The result for `Cc1cc(Cc2ccccc2C)cc(C2CCCNC2)n1` (configuration not stated) reads -3.59%.
For `Cn1cc(CN2CCc3ncnc(N4CCCC4)c3CC2)cn1`, the cytotoxicity at 10 µM was -0.818%.
The result for `COc1cccc(Cc2nnc(SCCS(C)(=O)=O)o2)c1` reads 2.72%.

Source of the values: ChEMBL document CHEMBL4513216, “Probing the Open Global Health Chemical Diversity Library for Multistage-Active Starting Points for Next-Generation Antimalarials” (ACS Infect Dis, 2020).
